Our source for the IC50 and Selectivity values is ChEMBL document CHEMBL1145084, “Polymer-assisted solution-phase library synthesis and crystal structure of alpha-ketothiazoles as tissue factor VIIa inhibitors” (J Med Chem, 2003).

In one experiment the target is Coagulation factor X (Homo sapiens, UniProt P00742). As to the kind of experiment: Inhibitory activity against coagulation factor X. The gist of the method:
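Human Factor Xa (0.3 nM) with chromogenic substrate S-2765 (0.15 mM) in 50 mM Tris-HCl pH 8.0, 100 mM NaCl, 0.1% BSA. A405 background read taken at once, then 60 min at room temperature, then p-nitroaniline release rate at 405 nm. Duplicates at seven concentrations; % inhibition versus control; IC50 from four-parameter logistic fit, averaged over the duplicates.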

A further experiment deals with Prothrombin (Homo sapiens, UniProt P00734). The experiment in a line: Inhibitory activity against thrombin (IIa). A digest of the protocol:
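Human thrombin (0.28 nM) with H-D-Phe-Pip-Arg-p-nitroaniline (0.06 mM) in 50 mM Tris-HCl pH 8.0, 100 mM NaCl, 0.1% BSA. Immediate background read at 405 nm, then 60 min at room temperature before measuring p-nitroaniline release rate at 405 nm. Seven concentrations in duplicate; % inhibition versus control; IC50 by four-parameter logistic regression.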

The target of a further experiment is T1, Coagulation factor VII (Homo sapiens, UniProt P08709).
T1 sequence (P08709 whole entry): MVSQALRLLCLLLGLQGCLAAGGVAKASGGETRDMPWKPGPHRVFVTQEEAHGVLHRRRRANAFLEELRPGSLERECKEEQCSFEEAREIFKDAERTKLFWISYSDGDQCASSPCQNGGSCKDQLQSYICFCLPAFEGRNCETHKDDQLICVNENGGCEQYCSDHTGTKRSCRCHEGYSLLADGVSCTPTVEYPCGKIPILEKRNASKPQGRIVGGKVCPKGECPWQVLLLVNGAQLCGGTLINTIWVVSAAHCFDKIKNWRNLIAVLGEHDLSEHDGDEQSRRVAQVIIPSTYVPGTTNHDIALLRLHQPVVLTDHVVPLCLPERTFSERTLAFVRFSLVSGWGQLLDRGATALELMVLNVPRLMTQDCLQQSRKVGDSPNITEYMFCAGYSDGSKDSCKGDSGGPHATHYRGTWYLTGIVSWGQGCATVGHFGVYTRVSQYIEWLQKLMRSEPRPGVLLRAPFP
As to the kind of experiment: Inhibitory activity against tissue coagulation factor VII. The gist of the method: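 Complex of recombinant soluble tissue factor (100 nM) and recombinant human Factor VIIa (2 nM). Substrate N-methylsulfonyl-D-Phe-Gly-Arg-p-nitroaniline at 0.4 mM in 5 mM CaCl2, 50 mM Tris-HCl pH 8.0, 100 mM NaCl, 0.1% BSA. Background A405 read first; after 60 min at room temperature, hydrolysis rate read at 405 nm. Duplicates at seven concentrations; IC50 is the duplicate average.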

Experiment [1] concerns the target Thrombin and coagulation factor VII (Homo sapiens) (UniProt P00734+P08709). As to the kind of experiment: Selectivity for coagulation factor VIIa over thrombin IIa. In kind it is protein assay.

Coagulation factor X, sequence (P00742 41-179 limits assumed): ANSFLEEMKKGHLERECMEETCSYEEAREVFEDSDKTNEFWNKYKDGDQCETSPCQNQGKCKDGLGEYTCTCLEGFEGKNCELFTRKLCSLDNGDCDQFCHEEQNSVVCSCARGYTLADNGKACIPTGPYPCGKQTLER
Coagulation factor X, sequence (P00742 235-488 limits assumed): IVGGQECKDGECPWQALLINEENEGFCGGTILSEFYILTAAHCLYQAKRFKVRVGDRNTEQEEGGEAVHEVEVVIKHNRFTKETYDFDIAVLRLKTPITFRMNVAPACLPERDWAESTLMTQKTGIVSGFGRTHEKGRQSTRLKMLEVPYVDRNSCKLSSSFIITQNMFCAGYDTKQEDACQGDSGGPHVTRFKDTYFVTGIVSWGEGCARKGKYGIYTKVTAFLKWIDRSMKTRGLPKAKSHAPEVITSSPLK

`N=C(N)NCCC[C@H](NC(=O)[C@H](CC1CCCCC1)NC(=O)[C@@H](Cc1ccccc1)NS(=O)(=O)Cc1ccccc1)C(=O)c1nccs1`: the IC50 against Coagulation factor X worked out at 2700 nM; against Prothrombin, 24200 nM; at Coagulation factor VII, 3300 nM. For the same molecule, in experiment [1], the Selectivity was determined as 7.
The corresponding values for `N=C(N)NCCC[C@H](NC(=O)[C@H](CO)NC(=O)[C@@H](Cc1ccccc1)NS(=O)(=O)Cc1ccccc1)C(=O)c1nccs1` are 240 nM, 40 nM, 110 nM and 0.4.
Take `N=C(N)NCCC[C@H](NC(=O)[C@H](Cc1ccc(F)cc1)NC(=O)[C@@H](Cc1ccccc1)NS(=O)(=O)Cc1ccccc1)C(=O)c1nccs1`: the IC50 is 185 nM at Coagulation factor X, 3150 nM against Prothrombin and 170 nM against Coagulation factor VII. The same molecule showed a Selectivity in experiment [1] of 19.
The corresponding values for `N=C(N)NCCC[C@H](NC(=O)[C@H](CC(=O)OC1CCCCC1)NC(=O)[C@@H](Cc1ccccc1)NS(=O)(=O)Cc1ccccc1)C(=O)c1nccs1` are 1250 nM, 4990 nM, 3180 nM and 2.
The corresponding values for `N=C(N)NCCC[C@H](NC(=O)[C@H](Cc1cn(Cc2ccccc2)cn1)NC(=O)[C@@H](Cc1ccccc1)NS(=O)(=O)Cc1ccccc1)C(=O)c1nccs1` are 2400 nM, 9920 nM, 9970 nM and 1.
With `N=C(N)NCCC[C@H](NC(=O)[C@H](Cc1cccc(-c2ccccc2)c1)NC(=O)[C@@H](Cc1ccccc1)NS(=O)(=O)Cc1ccccc1)C(=O)c1nccs1`, the figures for the IC50 against Coagulation factor X, on Prothrombin and against Coagulation factor VII were 1070 nM, 1680 nM and 1830 nM, respectively. The molecule also had a Selectivity in experiment [1] of 1.
The corresponding values for `N=C(N)NCCC[C@H](NC(=O)[C@H](Cc1ccc(Br)cc1)NC(=O)[C@@H](Cc1ccccc1)NS(=O)(=O)Cc1ccccc1)C(=O)c1nccs1` are 380 nM, 3190 nM, 760 nM and 4.

Broadly, the IC50 is the concentration at which inhibition is half-maximal. Low readings indicate greater potency, high ones weaker potency.
